Results collected from several papers.
Compare with care: the assays were run in different laboratories.
CDK2 with cyclin A2: Cyclin-dependent kinase 2, with cyclin A2 (CDK2, Homo sapiens, UniProt P24941)
ST14: Suppressor of tumorigenicity 14 protein (ST14, Homo sapiens, UniProt Q9Y5Y6)

SMILES | target | test | conditions | endpoint | result
CC(=O)Nc1c(N)nc(SCC(=O)N/N=C/c2ccc([N+](=O)[O-])cc2)[nH]c1=O | CDK2 with cyclin A2 | enzyme activity, inhibitor | 0.5 µM | inhibition | 51.5%
CCCC[C@H](NC(=O)[C@H](Cc1cscn1)NC(=O)CCc1ccccc1)C(=O)N[C@@H](CCCNC(=N)N)C(=O)c1nc2ccccc2s1 | ST14 | enzyme activity, inhibitor | 0.1 µM | remaining activity | 37%
COc1cc(-c2cncc3c2CN(C)Cc2cc(N4CCNCC4)ccc2-3)cc(OC)c1OC | Serine/threonine-protein kinase D3 (PRKD3, Homo sapiens, UniProt O94806) | enzyme activity, inhibitor | 1 µM | remaining activity | 92%
CNc1ncc2c(/C=C/C(=O)N3CCC(OC)CC3)nn(Cc3cccc(C(F)(F)F)c3)c2n1 | Serine/threonine-protein kinase VRK1 (VRK1, Homo sapiens, UniProt Q99986) | enzyme activity, inhibitor, radiometric | 1 µM | remaining activity | 100%
CC(=O)Nc1c(N)nc(SCC(=O)NN)[nH]c1=O | CDK2 with cyclin A2 | enzyme activity, inhibitor | 0.5 µM | inhibition | 53.4%
N=C(N)NCCC[C@H](NC(=O)[C@H](Cc1ccccc1I)NC(=O)[C@H](Cc1cscn1)NC(=O)CCc1ccccc1)C(=O)c1nc2ccccc2s1 | ST14 | enzyme activity, inhibitor | 0.1 µM | remaining activity | 90%
Cc1cc([C@@H](C)Nc2ccccc2C(=O)O)c2nc(N3CCC(F)(F)CC3)c(C#N)c(=O)n2c1 | Angiopoietin-1 receptor (TEK, Homo sapiens, UniProt Q02763) | binding, competition with immobilised ligand | 10 µM | remaining binding | 100%
C=CC(=O)N1CCC(COCC(=O)N2CCN(c3nc(-c4cnc(N)nc4C(F)F)nc(N4CCOC[C@@H]4C)n3)CC2)CC1 | ALK tyrosine kinase receptor (ALK, Homo sapiens, UniProt Q9UM73, L1196M) | binding, competition with immobilised ligand | 1 µM | remaining binding | 77%
N=C(N)NCCC[C@H](NC(=O)[C@H](CC1CC1)NC(=O)[C@H](Cc1cscn1)NC(=O)CCc1ccccc1)C(=O)c1nc2ccccc2s1 | ST14 | enzyme activity, inhibitor | 0.1 µM | remaining activity | 68%
CNC(=O)c1cc(Oc2ccc(NC(=O)Nc3ccc(Cl)c(C(F)(F)F)c3)cc2)ccn1 | CDK2 with cyclin A2 | enzyme activity, inhibitor | 0.1 µM | inhibition | 58.2%
